Test results from publication PMC3776227 (Biochemical Pharmacology, 2013).

Columns and labels:
GABAA receptors = assay: Direct activation of GABAA receptors in the absence of GABA; type: cell-based, rat; details: up to 300 μM, no GABA
α2β2 GABAA receptors = α2β2 GABAA receptors (Rattus norvegicus, UniProt P23576+P63138); assay: IGABA modulation, two-microelectrode voltage clamp, Xenopus oocytes, α2β2; type: cell-based
Procedure, shortened: (§1)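 Rat GABAA subunit cRNAs were injected into stage V–VI Xenopus oocytes (10–50 nl, about 300–3000 pg/nl): α1β1 at 3:1, other αβ pairs at 1:1, and γ2S-containing receptors at α:β:γ 1:1:10. Oocytes were kept 24–48 h at 18 °C in ND96 with penicillin/streptomycin. Two-electrode voltage clamp was run at −70 mV in HEPES-buffered bath (pH 7,4).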

TRPV1 channels = TRPV1 channels (Rattus norvegicus, UniProt O35433); assay: TRPV1 activation, two-microelectrode voltage clamp, Xenopus oocytes; type: cell-based
Procedure, shortened: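 Rat TRPV1 cRNA was injected into Xenopus oocytes, which were stored 24–48 h at 18 °C. Two-electrode voltage clamp was run at −60 mV. Test compound (3–300 μM) was applied by fast perfusion. Peak inward current was normalised to a preceding 300 μM control response to the parent test compound in the same cell. Hill fit; n = 3–10 cells.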

α3β2 GABAA receptors [1] = target: T1, α3β2 GABAA receptors (Rattus norvegicus, UniProt P20236+P63138); assay: Shift of the GABA concentration-response curve by 100 μM compound; type: cell-based; details: enhancement not significant (p > 0.05)
α1β1 GABAA receptors = α1β1 GABAA receptors (Rattus norvegicus, UniProt P15431+P62813); assay: IGABA modulation, two-microelectrode voltage clamp, Xenopus oocytes, α1β1; type: cell-based
Procedure, shortened: as §1

C57BL/6N mice [2] = assay: Seizure threshold, pentylentetrazole; type: in vivo; details: for Seizure threshold (PTZ dose): 30 min before PTZ, control 39.4 ± 2.8
α5β2 GABAA receptors = α5β2 GABAA receptors (Rattus norvegicus, UniProt P19969+P63138); assay: IGABA modulation, two-microelectrode voltage clamp, Xenopus oocytes, α5β2; type: cell-based
Procedure, shortened: as §1

C57BL/6N mice [3] = assay: Measurement of body temperature; type: in vivo; details: 3 h after injection, control 36.10 ± 0.10 °C
C57BL/6N mice [4] = assay: Open Field Test; type: in vivo
Procedure, shortened: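 Male C57BL/6N mice (3–6 months) were dosed i.p. with test compound or vehicle (saline, 10% DMSO, 3% Tween 80, pH 7.4) 30 min before testing. Ambulation was tracked by infrared for 10 min in a 50 × 50 × 50 cm box at 150 lx, starting in the centre. Zones: border ≤8 cm from wall, centre 20 × 20 cm. ≥8 mice; ANOVA with Bonferroni.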

α1β3 GABAA receptors = α1β3 GABAA receptors (Rattus norvegicus, UniProt P62813+P63079); assay: IGABA modulation, two-microelectrode voltage clamp, Xenopus oocytes, α1β3; type: cell-based
Procedure, shortened: as §1

α1β2γ2S GABAA receptors = α1β2γ2S GABAA receptors (Rattus norvegicus, UniProt P62813+P63138); details: piperine data taken from the literature; cited from earlier work
α3β2 GABAA receptors [5] = target: T1, α3β2 GABAA receptors; assay: IGABA modulation, two-microelectrode voltage clamp, Xenopus oocytes, α3β2; type: cell-based
Procedure, shortened: as §1

α1β2 GABAA receptors = α1β2 GABAA receptors (Rattus norvegicus, UniProt P62813+P63138); assay: IGABA modulation, two-microelectrode voltage clamp, Xenopus oocytes, α1β2; type: cell-based
Procedure, shortened: as §1

C57BL/6N mice [6] = assay: Elevated Plus Maze Test; type: in vivo
Procedure, shortened: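 Test compound or vehicle (saline, 10% DMSO, 3% Tween 80, pH 7.4) was injected i.p. into male C57BL/6N mice (3–6 months) 30 min before a 5-min elevated plus maze trial. The maze stood 1 m high with 30 × 5 cm arms and 20 cm closed-arm walls, lit at 180 lx. Mice started in the centre facing an open arm; scoring was automated by video. ≥9 mice; ANOVA with Bonferroni.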

[7] = read-out: Maximum stimulation of IGABA at EC3–7

Sequence of α2β2 GABAA receptors (P23576 29-451): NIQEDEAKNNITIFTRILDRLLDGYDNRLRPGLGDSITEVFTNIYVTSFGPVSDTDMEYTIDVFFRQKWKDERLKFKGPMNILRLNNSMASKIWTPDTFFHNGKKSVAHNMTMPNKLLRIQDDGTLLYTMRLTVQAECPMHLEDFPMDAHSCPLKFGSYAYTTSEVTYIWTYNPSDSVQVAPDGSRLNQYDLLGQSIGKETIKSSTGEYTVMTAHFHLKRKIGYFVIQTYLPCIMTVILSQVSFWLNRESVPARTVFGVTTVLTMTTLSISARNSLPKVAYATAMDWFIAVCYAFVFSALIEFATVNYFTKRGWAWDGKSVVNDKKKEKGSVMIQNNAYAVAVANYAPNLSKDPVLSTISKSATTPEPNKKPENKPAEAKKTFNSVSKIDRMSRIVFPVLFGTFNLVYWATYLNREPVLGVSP
Sequence of α2β2 GABAA receptors (P63138 25-474 limits assumed): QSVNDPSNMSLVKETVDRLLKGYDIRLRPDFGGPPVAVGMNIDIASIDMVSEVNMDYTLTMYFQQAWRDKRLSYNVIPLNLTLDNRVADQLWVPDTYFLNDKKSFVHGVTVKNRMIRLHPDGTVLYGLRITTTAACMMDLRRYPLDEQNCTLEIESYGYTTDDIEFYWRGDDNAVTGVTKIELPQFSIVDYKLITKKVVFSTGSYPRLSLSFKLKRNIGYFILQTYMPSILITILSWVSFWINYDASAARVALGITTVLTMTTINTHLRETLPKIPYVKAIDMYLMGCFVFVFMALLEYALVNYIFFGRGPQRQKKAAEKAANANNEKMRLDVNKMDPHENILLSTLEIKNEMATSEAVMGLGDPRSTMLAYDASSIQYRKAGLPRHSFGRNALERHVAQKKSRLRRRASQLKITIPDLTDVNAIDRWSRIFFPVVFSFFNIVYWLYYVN
Sequence of α1β3 GABAA receptors (P62813 28-455): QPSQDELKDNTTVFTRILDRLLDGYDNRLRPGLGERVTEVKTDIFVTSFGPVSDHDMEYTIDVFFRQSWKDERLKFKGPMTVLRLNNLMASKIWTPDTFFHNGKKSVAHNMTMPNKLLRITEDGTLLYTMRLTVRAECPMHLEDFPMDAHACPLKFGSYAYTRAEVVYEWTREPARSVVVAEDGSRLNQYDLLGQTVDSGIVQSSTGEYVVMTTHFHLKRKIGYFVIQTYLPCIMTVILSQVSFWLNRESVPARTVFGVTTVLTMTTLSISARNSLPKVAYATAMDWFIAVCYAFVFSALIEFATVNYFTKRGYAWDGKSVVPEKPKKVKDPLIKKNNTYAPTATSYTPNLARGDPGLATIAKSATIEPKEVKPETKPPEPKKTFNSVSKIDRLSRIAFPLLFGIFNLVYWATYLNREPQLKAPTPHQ
Sequence of α1β3 GABAA receptors (P63079 26-473): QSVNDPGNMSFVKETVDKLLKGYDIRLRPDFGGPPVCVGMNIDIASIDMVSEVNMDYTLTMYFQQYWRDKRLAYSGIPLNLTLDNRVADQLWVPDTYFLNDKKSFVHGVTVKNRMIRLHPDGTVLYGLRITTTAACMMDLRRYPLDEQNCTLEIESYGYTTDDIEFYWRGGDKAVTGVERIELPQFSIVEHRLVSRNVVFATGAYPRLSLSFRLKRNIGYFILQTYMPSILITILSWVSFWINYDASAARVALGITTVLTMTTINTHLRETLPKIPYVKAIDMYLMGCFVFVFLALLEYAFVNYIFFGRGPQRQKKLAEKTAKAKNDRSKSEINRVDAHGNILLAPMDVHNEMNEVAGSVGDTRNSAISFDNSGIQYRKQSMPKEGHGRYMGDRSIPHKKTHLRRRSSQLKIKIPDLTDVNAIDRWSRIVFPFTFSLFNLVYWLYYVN
Sequence of α1β2 GABAA receptors (P62813 28-455): as the sequence (P62813 28-455) above
Sequence of α1β2 GABAA receptors (P63138 25-474 limits assumed): as the sequence (P63138 25-474 limits assumed) above
Sequence of α1β1 GABAA receptors (P62813 28-455): as the sequence (P62813 28-455) above
Sequence of α1β1 GABAA receptors (P15431 26-474): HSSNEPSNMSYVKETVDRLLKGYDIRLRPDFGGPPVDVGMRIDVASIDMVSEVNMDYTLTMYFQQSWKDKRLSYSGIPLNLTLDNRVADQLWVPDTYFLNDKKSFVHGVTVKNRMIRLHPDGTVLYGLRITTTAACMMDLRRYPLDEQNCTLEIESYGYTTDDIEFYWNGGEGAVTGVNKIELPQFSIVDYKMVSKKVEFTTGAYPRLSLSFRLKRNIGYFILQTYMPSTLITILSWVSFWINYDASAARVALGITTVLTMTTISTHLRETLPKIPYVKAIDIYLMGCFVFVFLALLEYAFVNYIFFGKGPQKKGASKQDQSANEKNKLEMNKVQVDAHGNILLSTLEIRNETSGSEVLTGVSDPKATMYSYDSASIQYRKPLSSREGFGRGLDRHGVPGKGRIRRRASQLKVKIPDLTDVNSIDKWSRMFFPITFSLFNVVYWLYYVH
Sequence of TRPV1 channels (O35433 whole entry, the tested form may be a part): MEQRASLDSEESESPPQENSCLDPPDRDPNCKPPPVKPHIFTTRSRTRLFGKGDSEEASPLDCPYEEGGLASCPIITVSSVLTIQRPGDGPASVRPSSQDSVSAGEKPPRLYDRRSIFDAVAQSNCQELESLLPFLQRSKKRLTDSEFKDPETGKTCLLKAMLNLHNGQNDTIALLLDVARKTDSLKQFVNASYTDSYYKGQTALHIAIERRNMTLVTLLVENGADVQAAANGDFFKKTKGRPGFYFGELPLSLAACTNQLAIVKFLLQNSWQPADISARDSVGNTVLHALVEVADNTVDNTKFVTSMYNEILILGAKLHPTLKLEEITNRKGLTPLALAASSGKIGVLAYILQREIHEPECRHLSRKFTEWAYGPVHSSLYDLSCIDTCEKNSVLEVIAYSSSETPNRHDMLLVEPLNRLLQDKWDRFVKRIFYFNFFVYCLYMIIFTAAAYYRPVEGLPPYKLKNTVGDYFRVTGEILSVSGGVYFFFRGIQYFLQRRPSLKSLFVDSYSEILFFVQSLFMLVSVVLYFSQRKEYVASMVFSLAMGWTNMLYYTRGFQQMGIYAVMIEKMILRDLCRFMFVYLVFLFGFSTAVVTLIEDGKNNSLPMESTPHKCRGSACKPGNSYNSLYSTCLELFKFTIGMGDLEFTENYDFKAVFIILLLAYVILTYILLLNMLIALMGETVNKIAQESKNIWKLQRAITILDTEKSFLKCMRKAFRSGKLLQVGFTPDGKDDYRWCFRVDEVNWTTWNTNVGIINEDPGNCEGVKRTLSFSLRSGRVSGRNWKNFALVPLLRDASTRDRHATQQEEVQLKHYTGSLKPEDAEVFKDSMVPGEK
T1 sequence (P20236 29-493): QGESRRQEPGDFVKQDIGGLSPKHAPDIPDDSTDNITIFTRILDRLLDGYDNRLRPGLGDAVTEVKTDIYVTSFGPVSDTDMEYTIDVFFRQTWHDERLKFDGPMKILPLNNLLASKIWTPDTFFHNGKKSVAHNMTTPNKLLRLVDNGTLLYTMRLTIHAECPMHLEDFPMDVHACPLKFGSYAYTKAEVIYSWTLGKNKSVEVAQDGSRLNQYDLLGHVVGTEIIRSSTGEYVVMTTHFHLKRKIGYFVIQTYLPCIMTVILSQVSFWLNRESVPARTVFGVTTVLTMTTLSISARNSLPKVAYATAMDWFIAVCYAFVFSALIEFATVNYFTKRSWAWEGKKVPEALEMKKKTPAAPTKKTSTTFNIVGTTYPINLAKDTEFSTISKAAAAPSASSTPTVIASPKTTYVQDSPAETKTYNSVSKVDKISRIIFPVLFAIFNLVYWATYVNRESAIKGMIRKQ
T1 sequence (P63138 25-474 limits assumed): as the sequence (P63138 25-474 limits assumed) above
Sequence of α5β2 GABAA receptors (P19969 26-464): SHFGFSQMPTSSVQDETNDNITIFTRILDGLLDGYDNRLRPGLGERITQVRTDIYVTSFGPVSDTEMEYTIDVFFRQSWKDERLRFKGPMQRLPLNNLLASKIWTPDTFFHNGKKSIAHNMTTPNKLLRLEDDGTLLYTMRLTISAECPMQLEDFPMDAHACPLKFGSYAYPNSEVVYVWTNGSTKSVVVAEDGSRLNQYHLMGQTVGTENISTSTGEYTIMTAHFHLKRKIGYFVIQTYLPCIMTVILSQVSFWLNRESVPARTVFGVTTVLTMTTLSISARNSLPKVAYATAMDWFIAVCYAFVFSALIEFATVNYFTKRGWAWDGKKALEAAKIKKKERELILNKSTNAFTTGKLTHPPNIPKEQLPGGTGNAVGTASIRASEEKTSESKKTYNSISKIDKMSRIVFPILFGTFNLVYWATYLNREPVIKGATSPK
Sequence of α5β2 GABAA receptors (P63138 25-474 limits assumed): as the sequence (P63138 25-474 limits assumed) above
Sequence of α1β2γ2S GABAA receptors (P62813 28-455): as the sequence (P62813 28-455) above
Sequence of α1β2γ2S GABAA receptors (P63138 25-474 limits assumed): as the sequence (P63138 25-474 limits assumed) above
Sequence of α1β2γ2S GABAA receptors (P18508 39-466 partner): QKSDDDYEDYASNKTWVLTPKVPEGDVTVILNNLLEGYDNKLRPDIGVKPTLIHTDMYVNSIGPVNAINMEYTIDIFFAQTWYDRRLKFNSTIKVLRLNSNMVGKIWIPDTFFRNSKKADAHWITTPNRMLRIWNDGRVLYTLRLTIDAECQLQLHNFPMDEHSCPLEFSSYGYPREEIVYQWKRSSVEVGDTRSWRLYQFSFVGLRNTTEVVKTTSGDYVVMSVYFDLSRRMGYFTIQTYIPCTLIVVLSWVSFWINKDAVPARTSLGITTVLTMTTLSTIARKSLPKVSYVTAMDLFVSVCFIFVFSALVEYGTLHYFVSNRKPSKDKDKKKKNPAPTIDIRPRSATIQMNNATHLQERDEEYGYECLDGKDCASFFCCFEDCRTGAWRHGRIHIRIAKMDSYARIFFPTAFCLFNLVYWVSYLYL

EC50 (α2β2 GABAA receptors): 42.8 ± 17.6 µM | Emax (α2β2 GABAA receptors; [7]): 248 ± 48% | Hill coefficient (nH) (α2β2 GABAA receptors; α2β2, GABA EC3–7): 1.9 ± 0.5 | EC50 (TRPV1 channels): 33.3 ± 0.1 µM | Hill coefficient of TRPV1 activation (TRPV1 channels; 3–300 μM): 4.1 ± 0.1 | Activation of TRPV1 receptors (inward currents) (TRPV1 channels; oocytes expressing TRPV1, up to 300 μM): induced marked inward currents | IGABA,max in the presence of compound (α3β2 GABAA receptors [1]): 123 ± 3% | EC50 (α1β1 GABAA receptors): 57.6 ± 4.2 µM | Emax (α1β1 GABAA receptors; [7]): 171 ± 22% | Hill coefficient (nH) (α1β1 GABAA receptors; α1β1, GABA EC3–7): 1.4 ± 0.2 | EC50 (α5β2 GABAA receptors): 47.5 ± 17.9 µM | Emax (α5β2 GABAA receptors; [7]): 136 ± 22% | Hill coefficient (nH) (α5β2 GABAA receptors; α5β2, GABA EC3–7): 1.7 ± 0.4 | Body temperature (C57BL/6N mice [3]; 10 mg/kg bodyweight i.p.): 34.86 ± 0.29 °C | Body temperature (C57BL/6N mice [3]; 30 mg/kg bodyweight i.p.): 30.37 ± 0.84 °C | EC50 (α1β3 GABAA receptors): 48.3 ± 7.3 µM | Emax (α1β3 GABAA receptors; [7]): 332 ± 64% | Hill coefficient (nH) (α1β3 GABAA receptors; α1β3, GABA EC3–7): 1.5 ± 0.3 | EC50 (α3β2 GABAA receptors [5]): 59.6 ± 12.3 µM | Emax (α3β2 GABAA receptors [5]; [7]): 375 ± 51% | Hill coefficient (nH) (α3β2 GABAA receptors [5]; α3β2, GABA EC3–7): 1.4 ± 0.2 | EC50 (α1β2 GABAA receptors): 50 ± 7.9 µM | Emax (α1β2 GABAA receptors; [7]): 271 ± 36% | Hill coefficient (nH) (α1β2 GABAA receptors; α1β2, GABA EC3–7): 1.5 ± 0.3
SMILES: O=C(/C=C/C=C/c1ccc2c(c1)OCO2)N1CCCCC1 [Piperine, 1-piperoylpiperidine]
Activation of GABAA receptors in the absence of GABA (GABAA receptors): Neither piperine nor SCT-66 (up to 300 μM) activated GABAA receptors | Seizure threshold (PTZ dose) (C57BL/6N mice [2]; 3 mg/kg bodyweight i.p.): 46.2 ± 5.4 mg/kg bodyweight PTZ | Seizure threshold (PTZ dose) (C57BL/6N mice [2]; 30 mg/kg bodyweight i.p.): 30.3 ± 3.4 mg/kg bodyweight PTZ | Effect on seizure threshold (C57BL/6N mice [2]; doses below 3 mg/kg bodyweight i.p.): did not affect seizure threshold | Vasodilatory effects during PTZ tail-vein infusion (C57BL/6N mice [2]; doses of 10–30 mg/kg, data not shown): observed vasodilatory effects | Total distance travelled (OF) (C57BL/6N mice [4]; 30 mg/kg bodyweight i.p., 30 min before test, 10 min test, control 39.3 ± 1.9 m): 21.0 ± 3.7 m | Reduction of ambulation compared to control (OF) (C57BL/6N mice [4]; 30 mg/kg i.p.): approximately 50% | Doses with significant reduction of ambulation (OF) (C57BL/6N mice [4]; i.p., 30 min before test): ≥ 3 mg/kg bodyweight | EC50 (α1β2γ2S GABAA receptors): 52.4 ± 9.4 µM | IGABA,max (α1β2γ2S GABAA receptors): 302 ± 27% | Time spent in the open arms (OA) in % of total time (EPM) (C57BL/6N mice [6]; 0.1 mg/kg bodyweight i.p., vs saline-treated control): did not significantly differ | Time spent in the open arms (OA) in % of total time (EPM) (C57BL/6N mice [6]; 0.3 mg/kg bodyweight i.p., 30 min before test, control 28.6 ± 2.1%): 43.0 ± 4.2% | Effect on ambulation (EPM total distance) (C57BL/6N mice [6]; 1 mg/kg bodyweight i.p.): significantly reduced ambulation | Time spent in the open arms (OA) in % of total time (EPM) (C57BL/6N mice [6]; 1 mg/kg bodyweight i.p., 30 min before test, control 28.6 ± 2.1%): 45.7 ± 6.3% | Number of closed arm (CA) entries (EPM) (C57BL/6N mice [6]; doses ≥0.3 mg/kg bodyweight i.p.): dropped significantly
